# Measured values taken from article PMC7125971 (European Journal of Medicinal Chemistry, 2015).
# Entries after “also recorded” stand apart in the source; their conditions may differ.
# Assays:
# [1] = test system: Para-influenza-3 virus; assay: organism not typed; assay type: cell-based; conditions: Vero, read-out: EC50 Para-influenza-3 virus
# [2] = test system: Reovirus-1; assay: organism not typed; assay type: cell-based; conditions: Vero, read-out: EC50 Reovirus-1
# [3] = test system: all tested malignant cell lines; assay: Cytostatic activity on the whole panel of malignant cell lines; assay type: cell-based
# Summary of the method: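 Malignant lines HeLa, SW620, MiaPaCa-2, HepG2 and CFPAC-1 grown as monolayers in DMEM with 10% FBS at 37 °C, 5% CO2. Plated at 5000 cells/well and exposed 72 h to five 10-fold dilutions (0.01–100 μM), with DMSO ≤0.1%. Growth read by MTT and converted to percentage growth by NIH formulas. Quadruplicate points in three experiments; ANOVA with Tukey post-hoc test.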
# [4] = test system: HeLa cells (cervical carcinoma); assay: Antiproliferative assay; assay type: cell-based, human
# Summary of the method: (§1)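 Cells grown as monolayers in DMEM with 10% FBS, 2 mM L-glutamine, 100 U/ml penicillin and 100 μg/ml streptomycin at 37 °C, 5% CO2. 5000 cells/well seeded on day 0. Compound added in five 10-fold dilutions (0.01–100 μM); final DMSO ≤0.1%. Cells incubated 72 h, then MTT; absorbance converted to percentage growth vs same-plate untreated controls. Quadruplicate points in three experiments; ANOVA with Tukey post-hoc test.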
# [5] = test system: 3T3 cells (embryonal murine fibroblasts); assay: Cytotoxic effects on embryonal murine fibroblasts 3T3; assay type: cell-based, mouse
# Summary of the method: as §1
# [6] = test system: African green monkey kidney epithelial cells (Vero); conditions: alteration of normal cell morphology, listed as C00010
# [7] = test system: Madin Darby canine kidney (MDCK) cells
# [8] = test system: Crandell-Rees feline kidney cells (CRFK)
# [9] = test system: human embryonic lung cells (HEL); assay: Cytostatic activity; assay type: cell-based
# Summary of the method: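 HEL cells seeded at 5 × 10^3 cells/well and allowed to proliferate 24 h. Medium with varying compound concentrations then added, and cells incubated 3 days at 37 °C. Cell number counted by Coulter counter. CC50 (50% reduction in proliferation vs untreated controls) read from plots of cell number (% of control) against concentration.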
# [10] = test system: human cytomegalovirus (HCMV); assay: Anti-HCMV activity in HEL cells, strain not told apart in the statement; assay type: cell-based; conditions: compared to compound 3
# [11] = test system: Punta Toro virus; assay: microbe, parasite or virus in culture; assay type: cell-based; conditions: Vero, read-out: EC50 Punta Toro virus
Structure (SMILES),EC50 [2] [µM],cytostatic activity on the malignant cell line panel (in words) [3],cytotoxic effects on 3T3 cells (in words) [5],other results
"Nc1ncnc2c1ncn2C[C@H](O)CO [(S)-DHPA, (S)-9-(2,3-dihydroxypropyl)adenine, reference compound]",> 250,–,–,EC50 [1]: > 250 µM
"O=C1O/C(=C\Cn2cnc3cncc(Br)c32)C(OCc2ccccc2)=C1OCc1ccccc1 [Compound 1, 3,4-di-O-benzyl-5-(9-(3-bromo-1H-imidazo[4,5-c]pyridine-9-yl)ethylidene)furan-2(5H)-one]",–,weak and nonselective antiproliferative activity,low cytotoxic effects; also recorded: moderate or low cytotoxic effects,activity / cytostatic effects on HeLa cells (in words) [4]: moderate activity
"O=C1O/C(=C\Cn2cnc3c(F)nc(F)c(Cl)c32)C(OCc2ccccc2)=C1OCc1ccccc1 [Compound 2, 3,4-di-O-benzyl-5-(9-(3-chloro-2,6-difluoro-1H-imidazo[4,5-c]pyridine-9-yl)ethylidene)furan-2(5H)-one]",> 20,–,–,EC50 [1]: > 20 µM; activity / cytostatic effects on HeLa cells (in words) [4]: no cytostatic effects; MCC [6]: ≥20 µM
"O=C1O/C(=C\Cn2cnc3c(Cl)c(F)nc(F)c32)C(OCc2ccccc2)=C1OCc1ccccc1 [Compound 3, 3,4-di-O-benzyl-5-(7-(3-chloro-2,6-difluoro-1H-imidazo[4,5-c]pyridine-7-yl)ethylidene)furan-2(5H)-one]",> 20,–,did not show any cytostatic effects,EC50 [1]: > 20 µM; cytostatic effects on MDCK cells (in words) [7]: did not show any cytostatic effects; cytostatic effects on CRFK cells (in words) [8]: did not show any cytostatic effects; activity / cytostatic effects on HeLa cells (in words) [4]: did not show any cytostatic effects; cytotoxic effects on HEL cells (in words) [9]: without cytotoxic effects; also recorded: did not show any cytostatic effects
"O=C1NC(O)(CCn2cnc3cncc(Br)c32)C(OCc2ccccc2)=C1OCc1ccccc1 (centres unmarked) [Compound 6, 3,4-di-O-benzyl-5-(9-(3-bromo-1H-imidazo[4,5-c]pyridine-9-yl)ethyl)-5-hydroxy-1H-pyrrolo-2(5H)-one]",–,weak and nonselective antiproliferative activity,moderate or low cytotoxic effects,–
"Nc1nc(F)c(Cl)c2c1ncn2CCC1(O)NC(=O)C(OCc2ccccc2)=C1OCc1ccccc1 (centres unmarked) [Compound 7, 5-(9-(6-amino-3-chloro-2-fluoro-1H-imidazo[4,5-c]pyridine-9-yl)ethyl)-3,4-di-O-benzyl-5-hydroxy-1H-pyrrolo-2(5H)-one]",–,–,–,anti-HCMV activity (in words) [10]: lost anti-HCMV activity; also recorded: loss of anti-HCMV activity
"O=C1O/C(=C\Cn2cnc3c(Cl)c(F)nc(F)c32)C(O)=C1O [Compound 8, 5-(2-(7-chloro-4,6-difluoro-3H-imidazo[4,5-c]pyridine-3-yl)ethylidene)-3,4-dihydroxyfuran-2(5H)-one]",–,–,–,anti-HCMV activity (in words) [10]: loss of anti-HCMV activity
"O=C1O/C(=C\Cn2cc(I)c3c(Cl)ncnc32)C(OCc2ccccc2)=C1OCc1ccccc1 [Compound 10, 3,4-di-O-benzyl-5-(9-(6-chloro-7-iodo-7H-pyrrolo[2,3-d]pyrimidine-9-yl)ethylidene)furan-2(5H)-one]",–,no marked cytostatic nor antiviral activities,–,–
"O=C1NC(O)(/C=C\n2cc(I)c3c(Cl)ncnc32)C(OCc2ccccc2)=C1OCc1ccccc1 (centres unmarked) [Compound 12, 3,4-di-O-benzyl-5-(9-(6-chloro-7-iodo-7H-pyrrolo[2,3-d]pyrimidine-9-yl)-vinyl)-5-hydroxy-1H-pyrrolo-2(5H)-one]",–,weak and nonselective antiproliferative activity; also recorded: no marked cytostatic nor antiviral activities,moderate or low cytotoxic effects,–
"O=C1O/C(=C\Cn2cnc3cc[nH]c3c2=O)C(OCc2ccccc2)=C1OCc1ccccc1 [Compound 14, 3,4-di-O-benzyl-5-(1-(3H-pyrrolo[3,2-d]pyrimidine-4(5H)-one-1-yl)ethylidene)furan-2(5H)-one]",–,–,without cytotoxic effects,–
"NC(=O)c1ncn([C@@H]2O[C@H](CO)[C@@H](O)[C@H]2O)n1 [Ribavirin, reference compound]",> 250,–,–,EC50 [11]: 150 ± 141 µM
